Reference: ChEMBL document CHEMBL5244263, “Studies on fragment-based design of allosteric inhibitors of human factor XIa” (Bioorg Med Chem, 2020)
Calls of active or inactive are those of the source. The calls are words filed in the database; no cut-off is given here.

Key:
Homo sapiens [1] = species on record: Homo sapiens; test: Selectivity for inhibition of human FXIa over human thrombin
Homo sapiens [2] = species on record: Homo sapiens; test: Selectivity for inhibition of human FXIa over human FIXa
[3] = target: T1, Coagulation factor VII (Homo sapiens) (UniProt P08709); test: Inhibition of FVIIa (unknown origin) at 500 uM by chromogenic substrate hydrolysis assay
T1 sequence (whole entry): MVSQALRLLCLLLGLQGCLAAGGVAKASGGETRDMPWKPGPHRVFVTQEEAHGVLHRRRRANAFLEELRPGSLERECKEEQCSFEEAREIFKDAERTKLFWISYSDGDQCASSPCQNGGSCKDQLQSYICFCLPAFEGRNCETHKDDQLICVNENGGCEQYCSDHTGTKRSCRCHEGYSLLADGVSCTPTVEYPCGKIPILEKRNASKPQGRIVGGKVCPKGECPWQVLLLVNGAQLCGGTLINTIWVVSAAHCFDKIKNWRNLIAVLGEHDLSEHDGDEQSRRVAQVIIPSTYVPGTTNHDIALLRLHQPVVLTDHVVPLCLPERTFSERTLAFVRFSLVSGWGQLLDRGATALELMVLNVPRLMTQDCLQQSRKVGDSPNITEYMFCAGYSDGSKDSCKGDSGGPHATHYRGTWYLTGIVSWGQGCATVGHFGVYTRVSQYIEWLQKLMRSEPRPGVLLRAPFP

[4] = target: Chymotrypsinogen A (Bos taurus) (UniProt P00766); test: Inhibition of bovine alpha-chymotrypsin at 500 uM by chromogenic substrate hydrolysis assay
[5] = target: Prothrombin (Homo sapiens) (UniProt P00734); test: Inhibition of human thrombin at 500 uM by chromogenic substrate hydrolysis assay
[6] = target: Plasma kallikrein (Homo sapiens) (UniProt P03952); test: Inhibition of Kallikrein in human plasma at 500 uM by chromogenic substrate hydrolysis assay; type: cell-free
Plasma kallikrein (Homo sapiens), sequence (P03952 20-390 limits assumed): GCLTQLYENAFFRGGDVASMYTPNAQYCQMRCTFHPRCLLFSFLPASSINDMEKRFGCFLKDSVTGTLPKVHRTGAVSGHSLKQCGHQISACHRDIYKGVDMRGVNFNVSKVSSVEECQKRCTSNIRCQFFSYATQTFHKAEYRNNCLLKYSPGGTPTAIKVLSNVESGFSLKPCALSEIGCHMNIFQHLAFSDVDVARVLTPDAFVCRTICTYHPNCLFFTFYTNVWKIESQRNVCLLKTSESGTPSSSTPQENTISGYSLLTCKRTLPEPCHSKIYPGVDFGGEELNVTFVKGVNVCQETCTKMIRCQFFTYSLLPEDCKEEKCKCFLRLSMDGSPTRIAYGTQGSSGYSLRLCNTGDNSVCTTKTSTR
Plasma kallikrein (Homo sapiens), sequence (P03952 391-638 limits assumed): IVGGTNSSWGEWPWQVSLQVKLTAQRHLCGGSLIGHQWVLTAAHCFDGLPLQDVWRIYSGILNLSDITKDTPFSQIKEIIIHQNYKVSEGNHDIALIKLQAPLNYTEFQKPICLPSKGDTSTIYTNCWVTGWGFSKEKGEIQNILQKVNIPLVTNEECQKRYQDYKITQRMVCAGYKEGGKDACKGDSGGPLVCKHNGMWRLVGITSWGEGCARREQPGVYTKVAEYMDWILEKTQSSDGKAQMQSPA

Homo sapiens [7] = species on record: Homo sapiens; test: Selectivity for inhibition of human FXIa over FVIIa (unknown origin)
[8] = target: Coagulation factor IX (Homo sapiens) (UniProt P00740); test: Inhibition of human FIXa at 500 uM by chromogenic substrate hydrolysis assay
Coagulation factor IX (Homo sapiens), sequence (P00740 47-191 limits assumed): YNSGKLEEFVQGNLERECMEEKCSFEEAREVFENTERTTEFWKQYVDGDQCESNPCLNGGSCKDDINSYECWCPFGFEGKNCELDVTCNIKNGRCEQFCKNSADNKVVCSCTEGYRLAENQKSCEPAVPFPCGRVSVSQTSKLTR
Coagulation factor IX (Homo sapiens), sequence (P00740 227-461 limits assumed): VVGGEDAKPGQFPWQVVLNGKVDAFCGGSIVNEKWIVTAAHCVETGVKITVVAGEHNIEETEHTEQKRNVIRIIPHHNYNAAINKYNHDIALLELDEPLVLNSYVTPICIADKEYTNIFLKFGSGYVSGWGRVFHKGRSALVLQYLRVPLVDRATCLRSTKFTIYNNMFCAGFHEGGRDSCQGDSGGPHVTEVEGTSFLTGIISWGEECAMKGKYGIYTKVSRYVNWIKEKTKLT

Homo sapiens [9] = species on record: Homo sapiens; test: Selectivity for inhibition of human FXIa over Kallikrein in human plasma; type: cell-free
Homo sapiens [10] = species on record: Homo sapiens; test: Selectivity for inhibition of human FXIa over human FXa
Coagulation factor XI [11] = target: T2, Coagulation factor XI (Homo sapiens, UniProt P03951); test: Inhibition of human FXIa using S-2366 as chromogenic substrate preincubated with enzyme for 10 mins followed by substrate addition by spectrophotometric analysis relative to control; design: concentration or dose not given beside the values
T2 sequence (P03951 19-387 limits assumed): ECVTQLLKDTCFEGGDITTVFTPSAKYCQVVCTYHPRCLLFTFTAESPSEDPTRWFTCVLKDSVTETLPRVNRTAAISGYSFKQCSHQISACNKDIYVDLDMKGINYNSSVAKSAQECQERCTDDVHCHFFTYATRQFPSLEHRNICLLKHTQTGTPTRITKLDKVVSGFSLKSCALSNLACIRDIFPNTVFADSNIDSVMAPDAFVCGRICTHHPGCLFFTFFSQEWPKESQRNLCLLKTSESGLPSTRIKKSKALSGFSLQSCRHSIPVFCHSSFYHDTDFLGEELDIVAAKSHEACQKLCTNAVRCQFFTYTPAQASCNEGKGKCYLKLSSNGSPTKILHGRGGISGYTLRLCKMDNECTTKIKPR
T2 sequence (P03951 388-625 limits assumed): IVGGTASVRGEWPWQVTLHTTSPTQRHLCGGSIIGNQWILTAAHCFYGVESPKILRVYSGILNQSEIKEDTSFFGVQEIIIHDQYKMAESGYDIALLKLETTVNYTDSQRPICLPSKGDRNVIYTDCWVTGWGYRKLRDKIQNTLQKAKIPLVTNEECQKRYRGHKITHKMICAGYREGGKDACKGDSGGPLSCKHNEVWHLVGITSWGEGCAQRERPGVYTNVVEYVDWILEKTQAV
Method in brief: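 hFXIa (0.765 nM final) preincubated with inhibitor or reference solution for 10 min at 37 °C in pH 7.4 buffer (50 mM Tris-HCl, 150 mM NaCl, 0.1% PEG8000, 0.02% Tween80). S-2366 (345 μM final) then added, and residual activity read on a microplate reader.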

Coagulation factor XI [12] = target: T2, Coagulation factor XI; test: Inhibition of human FXIa using S-2366 as chromogenic substrate preincubated with enzyme for 10 mins followed by substrate addition by spectrophotometric analysis
[13] = Selectivity for inhibition of human FXIa over bovine alpha-chymotrypsin
[14] = Selectivity for inhibition of human FXIa over bovine trypsin
Bos taurus [15] = species on record: Bos taurus; test: Inhibition of bovine trypsin using S-2222 as chromogenic substrate at 500 uM by chromogenic substrate hydrolysis assay
[16] = target: Coagulation factor X (Homo sapiens) (UniProt P00742); test: Inhibition of human FXa using methoxycarbonyl-D-cyclohexylglycyl-Gly-Arg-p-nitroanilide as substrate at 500 uM by chromogenic substrate hydrolysis assay
Coagulation factor X (Homo sapiens), sequence (P00742 41-179 limits assumed): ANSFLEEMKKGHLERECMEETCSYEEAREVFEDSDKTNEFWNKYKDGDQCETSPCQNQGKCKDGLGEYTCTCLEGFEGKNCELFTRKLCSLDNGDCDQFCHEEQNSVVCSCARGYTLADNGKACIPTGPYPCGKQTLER
Coagulation factor X (Homo sapiens), sequence (P00742 235-488 limits assumed): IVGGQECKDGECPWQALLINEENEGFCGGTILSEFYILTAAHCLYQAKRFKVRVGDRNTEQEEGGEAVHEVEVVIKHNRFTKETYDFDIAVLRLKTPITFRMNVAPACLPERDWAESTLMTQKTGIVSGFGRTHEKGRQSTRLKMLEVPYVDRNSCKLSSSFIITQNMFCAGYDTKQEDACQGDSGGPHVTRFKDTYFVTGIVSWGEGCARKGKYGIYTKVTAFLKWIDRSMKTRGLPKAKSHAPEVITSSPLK

Bos taurus [17] = species on record: Bos taurus; test: Inhibition of bovine trypsin using S-2222 as chromogenic substrate at >200 uM by chromogenic substrate hydrolysis assay
[18] = target: Coagulation factor X (Homo sapiens) (UniProt P00742); test: Inhibition of human FXa using methoxycarbonyl-D-cyclohexylglycyl-Gly-Arg-p-nitroanilide as substrate at >200 uM by chromogenic substrate hydrolysis assay

SMILES | Selectivity ratio (Homo sapiens [1]) | Selectivity ratio (Homo sapiens [2]) | inhibition [3] | inhibition [4] | inhibition [5] | inhibition [6] | Selectivity ratio (Homo sapiens [7]) | inhibition [8] | Selectivity ratio (Homo sapiens [9]) | Selectivity ratio (Homo sapiens [10]) | inhibition (Coagulation factor XI [11]) [%] | IC50 (Coagulation factor XI [12]) [µM] | Selectivity ratio [13] | Selectivity ratio [14] | inhibition (Bos taurus [15]) | inhibition [16] | inhibition (Bos taurus [17]) | inhibition [18]
O=c1c2ccccc2nc(-c2ccc(OS(=O)(=O)O)cc2)n1Cc1cccc(Cn2c(-c3ccc(OS(=O)(=O)O)cc3)nc3ccccc3c2=O)c1 | > 63 | > 63 | inactive | inactive | inactive | inactive | > 63 | inactive | > 63 | > 63 | 96 | 76 | > 63 | > 63 | inactive | inactive | – | –
O=c1c2ccccc2nc(-c2ccc(OS(=O)(=O)O)cc2)n1CCCCCCCCCCn1cc(Cn2c(-c3ccc(OS(=O)(=O)O)cc3)nc3ccccc3c2=O)nn1 | > 63 | > 63 | inactive | inactive | inactive | inactive | > 63 | inactive | > 63 | > 63 | 112 | 22 | > 63 | > 63 | inactive | inactive | – | –
O=c1c2ccccc2nc(-c2cccc(OS(=O)(=O)O)c2)n1C/C=C/Cn1c(-c2cccc(OS(=O)(=O)O)c2)nc2ccccc2c1=O | > 63 | > 63 | inactive | inactive | inactive | inactive | > 63 | inactive | > 63 | > 63 | 96 | 415 | > 63 | > 63 | inactive | inactive | – | –
O=c1c2ccccc2nc(-c2cccc(OS(=O)(=O)O)c2)n1Cc1ccc(Cn2c(-c3cccc(OS(=O)(=O)O)c3)nc3ccccc3c2=O)cc1 | > 63 | > 63 | inactive | inactive | inactive | inactive | > 63 | inactive | > 63 | > 63 | 100 | 248 | > 63 | > 63 | inactive | inactive | – | –
O=c1c2ccccc2nc(-c2ccc(OS(=O)(=O)O)cc2)n1CCCCCCCCn1cc(Cn2c(-c3ccc(OS(=O)(=O)O)cc3)nc3ccccc3c2=O)nn1 | > 63 | > 63 | inactive | inactive | inactive | inactive | > 63 | inactive | > 63 | > 63 | 100 | 39 | > 63 | > 63 | inactive | inactive | – | –
O=c1c2ccccc2nc(-c2ccc(OS(=O)(=O)O)cc2)n1CCCCCCCCCn1cc(Cn2c(-c3ccc(OS(=O)(=O)O)cc3)nc3ccccc3c2=O)nn1 | > 63 | > 63 | inactive | inactive | inactive | inactive | > 63 | inactive | > 63 | > 63 | 100 | 34 | > 63 | > 63 | inactive | inactive | – | –
O=c1c2ccccc2nc(-c2ccc(OS(=O)(=O)O)cc2)n1CCCCCCCCCCCn1cc(Cn2c(-c3ccc(OS(=O)(=O)O)cc3)nc3ccccc3c2=O)nn1 | > 63 | > 63 | inactive | inactive | inactive | inactive | > 63 | inactive | > 63 | > 63 | 98 | 30 | > 63 | > 63 | inactive | inactive | – | –
O=c1c2ccccc2nc(-c2ccc(OS(=O)(=O)O)cc2)n1CCCCCCCCCCCn1c(-c2ccc(OS(=O)(=O)O)cc2)nc2ccccc2c1=O | > 63 | > 63 | inactive | inactive | inactive | inactive | > 63 | inactive | > 63 | > 25 | 96 | 14.5 | > 63 | > 25 | – | – | Active | Active
O=c1c2ccccc2nc(-c2cccc(OS(=O)(=O)O)c2)n1CCCCCCn1c(-c2cccc(OS(=O)(=O)O)c2)nc2ccccc2c1=O | > 63 | > 63 | inactive | inactive | inactive | inactive | > 63 | inactive | > 63 | > 63 | 96 | 53 | > 63 | > 63 | inactive | inactive | – | –
O=c1c2ccccc2nc(-c2ccc(OS(=O)(=O)O)cc2)n1CCCCCCCCn1c(-c2ccc(OS(=O)(=O)O)cc2)nc2ccccc2c1=O | > 63 | > 63 | inactive | inactive | inactive | inactive | > 63 | inactive | > 63 | > 63 | 81 | 20 | > 63 | > 63 | inactive | inactive | – | –
O=c1c2ccccc2nc(-c2ccc(OS(=O)(=O)O)cc2)n1CCCCCCCCCCn1c(-c2ccc(OS(=O)(=O)O)cc2)nc2ccccc2c1=O | > 63 | > 63 | inactive | inactive | inactive | inactive | > 63 | inactive | > 63 | > 25 | 95 | 16.6 | > 63 | > 25 | – | – | Active | Active
COc1ccc2nc(-c3ccc(OS(=O)(=O)O)cc3)n(CCCCCCn3c(-c4ccc(OS(=O)(=O)O)cc4)nc4ccc(OC)cc4c3=O)c(=O)c2c1 | > 63 | > 63 | inactive | inactive | inactive | inactive | > 63 | inactive | > 63 | > 63 | 95 | 35 | > 63 | > 63 | inactive | inactive | – | –
